Experimental data reported in the RNAGym collection of RNA variant scans (doi:10.1126/science.aae0568).
Variants at the floor of the assay were thinned out.

B1: tRNA (parent)
chain: GUUCCGUUGGCGUAAUGGUAACGCGUCUCCCUCCUAAGGAGAAGACUGCGGGUUCGAGUCCCGUACGGAACG

Variants of: B1
Test: yeast fitness relative to wild type (ratio to wild type); higher = fitter; tRNA-Arg(CCU), competitive growth, 37 C, YPD
Outline: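 Variants of the tRNA-Arg(CCU) gene, chemically synthesised with a 3% per-site mutation rate at 69 sites, were placed at the native genomic locus in Saccharomyces cerevisiae. The pooled strains were competed in YPD at 37°C for 24 hours in six parallel replicates. Gene amplicons from the start population and from each end population were read by 100-nucleotide paired-end sequencing. Darwinian fitness relative to wild type came from changes in genotype frequencies; genotypes needed ≥ 100 starting reads, and estimates < 0.5 were set to 0.5.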

Row | Variant | yeast fitness
1 | GUUUCGUUGGCGUAAUGGUAGAGCGUCUCCCUCCUAAGGAGAAGAAUGCGGGUUCGAGUCCCGUACGGAACG [C4U A21G C22A C46A] | 0.563
2 | GUUUCGUUGGCGUAAUGGUAACGCGUCUCCCUCCUAAGGAGAAGCCUGCGGGUUCGAGUGCCGUACGGAACG [C4U A45C C60G] | 0.671
3 | GUUUCGUUGGCGUAAUGGUAGCGCGUCUCCCUCCUAAGGAGAAGAAUGCGGGUUCGAGUCCCGCACGGAACG [C4U A21G C46A U64C] | 0.676
4 | GUUUCGUUGGCGUAAUGGUAACGCGUCUCCCUCCUAAGGAGAAGACUGCGGGUUCGAGUCCCGUACGGAGCG [C4U A70G] | 0.941
5 | GUUUCGUUGGCGUAAUGGUAACGCGUCUCCCUCCUAAGGAGAAGACUGCGGGUUCGGGUCCCGUACGGAACG [C4U A57G] | 0.872
6 | GUUUCGUUGGCGUAAUGGUAACGCGUCUCCCUCCUAAGGAGAAGACUGCGGGUUCGCGUCCCGUACGGAACG [C4U A57C] | 0.709
7 | GUUUGGUUGGCGUAAUGGUAACGCGUCUUCCAUCUAAGGAGAAGACUGCGGGUUCGAGUCCCGUACGGAACG [C4U C5G C29U U32A C33U] | ≤ 0.5
8 | GUUUCGUUGGCGUAAUGGUAACGCGUCUCCCUCCUAGGGACAAGACUGCGGGUUGGAGUCCCGUACGGAACG [C4U A37G G41C C55G] | 0.537
9 | GUUUCGUUGGCGUAAUGGUAACGCGUCUCCCUCCUAAGGAGCAGACUGCGGGUUCGAAUCCCGUACGGAACG [C4U A42C G58A] | 0.567
10 | GUUUCGUUGGCGUAAUGGUAACGCGUCUCCCUCCUCAGGAGAAGACUGCGGGUUCGAGUCCCGUACGGAACG [C4U A36C] | 0.542
11 | GUUUCGUUGGCGUAAUGGUUACGCGUCUCCCUCCUAAGGAGAAGACUGCGGGUUCGAGUCGCGUACGGAACG [C4U A20U C61G] | ≤ 0.5
12 | GUUUCGUUGGCGUAAUGGUAACGCGUCUCCCUCCUAAGGAGACGACUGCGGGUUCGAGUCCCGUACGGAACG [C4U A43C] | 1.01
13 | GUUUCGUUGGCGUAAUGGUAACGCGUCUCCCUCCUAAGGAGAUGACUGCGGGUUCGAGUCCCGUACGGAACG [C4U A43U] | 0.963
14 | GUUUCGUUGGCGUAAUGGUAACGCGUCUCCCUCCUAAGGAGCAGACUGCGGGUUUGAGUCCCGUACGGAACG [C4U A42C C55U] | ≤ 0.5
15 | GUUUCGUUGGCGUAAUGGUUACGCGUCUCCCUCCUAAGGAGAAGACGGCGGGUUCGAAUCCAGUACGGAACG [C4U A20U U47G G58A C62A] | ≤ 0.5
16 | GUUUGGUUGGCGUAAUGGUAACGCGUCUGCGUCCUACGGAGAAGACUGCGGGUUCGAGUCCCAUACGGAACG [C4U C5G C29G C31G A37C G63A] | 0.542
17 | GUUUAGUUGGCGUAAUGGUAACGCGUCUCCCUCCUAAGGAGAAGACUGCGGGUUCGAGUCCCGUACGGAACG [C4U C5A] | 0.796
18 | GUUUCGUUGGCGUAAUGGUAGCGCGUCUCCCUCCUAAGGAGAAGAAUGCGGGUUCGAGUCCCGUACGCAACG [C4U A21G C46A G68C] | 0.544
19 | GUUUCGUUGGCGUAAUGGUUACGCGUCUCCCUCCUAAGGAGAAGACUGCGGGCUCGAGUCCCGUACCGAACG [C4U A20U U53C G67C] | ≤ 0.5

Row | Variant | yeast fitness
20 | GUUUCGUUGGCGUAAUGGUAACGCGUCUCCCUCCUAAGGAGAAGACUGCGGGUUCGUGUCCCGUACGGAUCG [C4U A57U A70U] | 0.578
21 | GUUUCGUUGGCGUAAUGGUAUCGCGGCUCCCUCCUAAGGAGAAGACUGCGGGUUCGAAUCCCGUACGGAACG [C4U A21U U26G G58A] | 0.522
22 | GUUUCGUUGGCGUAAUGGUAACGCGUCUCCCUCCUAAGGAGAAGCCUGCGGGUUCGAGUCUCGUACGGAACG [C4U A45C C61U] | 0.738
23 | GUUUCGUUGGCGUAAUGGUACCGCAUCUCAGCCCUAAGGACAAGACUGCGGGUUCGAGUCCCGUACGGAACG [C4U A21C G25A C30A C31G U32C G41C] | ≤ 0.5
24 | GUUUCGUUGGCGUAAUGGUAACGCGUCUCCCUCCUGAGGCGAACACUGCGGGUUCGAGUCCCGUACGGAACG [C4U A36G A40C G44C] | 0.596
25 | GUUUCGUUGGCGUAAUGGUACCGCGUCUCCCUCCUAAGGAGAAGACUGCGGGUUCGAGUCCCGUACUGAACG [C4U A21C G67U] | ≤ 0.5
26 | GUUUCGUUGGCGUAAUGGUAACGCGUCUCCCUCCUAAGGAGAAGUCUGCGGGUUCGAGUCCCGUAGGGAACG [C4U A45U C66G] | 0.598
27 | GUUUCGUUGGCGUAAUGGUAACGCGUCUCCCUCCUAGGCAGAAGACUGCGGGUUCGAGUCCCGUACGGAACG [C4U A37G G39C] | ≤ 0.5
28 | GUUUCGUUGGCGUAAUGGUUACGCGUCCCCCUCCUAAGGAGAAGACUGCGGGUUCGAGUCGCGUACGGAACG [C4U A20U U28C C61G] | ≤ 0.5
29 | GUUUGGUUGGCGUACUGGUAACGCGUCUCCCUCCUAAGGAGCAGACUGCGGGUUCGAGUCCCGUACGGAACG [C4U C5G A15C A42C] | ≤ 0.5
30 | GUUUCGUUGGCGUAAUGGUAUCGCGUCUCCCUCCUAAGGAGGAGACUGCCGGUUCGAGUCCCGUAUGGAUCG [C4U A21U A42G G50C C66U A70U] | ≤ 0.5
31 | GUUUCGUUGGCGUAAUGGUACCGCGUCUCCCUCCUAAGGAGAAGACUGCGGGUUCGUGUCCCGUACGGAACG [C4U A21C A57U] | ≤ 0.5
32 | GUUUCGUUGGCGUAAUGGUAACGCGUCUCCCUCCUAAGGGGAAGACUGCGGGUUCGAGUCCCGCACGGAACG [C4U A40G U64C] | 0.952
33 | GUUUCGUUGGCGUAAUGGUAGCGCGUCGCCCUCCUAAGGAGAAGACUGCGGGUUCGAGUACCGUACGGAACG [C4U A21G U28G C60A] | ≤ 0.5
34 | GUUUCGUUGGCGUAAUGGUAACGCGUCUCCCUCCUAAGGAGAAGGCUGCGGGGUCGAGUCCCGUACGGAACG [C4U A45G U53G] | ≤ 0.5
35 | GUUUCGUUGGCGUAAUGGUAACGCGUCUCCCUCCUAUGGAGAAGACUGCGGGUUCGAGUCCCGUAAGGAACG [C4U A37U C66A] | 0.542
36 | GUUUAGUUGGCGUAAUGGUAACGCGUCUCCCUCCUAAGGAGAAGACUGCGGGUUCGAGCGCCGUACGGAACG [C4U C5A U59C C60G] | ≤ 0.5
37 | GUUUAGUUGGCGUAAUGGUAACGCGUCUCCCUCCUAAGGCGAAGACUGCGGGUUCGAGUCCCGUACGCAACG [C4U C5A A40C G68C] | ≤ 0.5
